Experimental data taken from PMC4636458 (Molecular cancer therapeutics, 2015).
Read-outs that look alike come from different tables or passages of the source.

Molecular target: recombinant human ezrin (Homo sapiens, UniProt P15311)
Experiment: SPR
Assay type: binding
Conditions: read-out: KD (μM)^a, HBS-P pH 7.4, 2-10% DMSO, room temperature
Procedure, shortened: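 Untagged full-length recombinant human ezrin was expressed in E. coli M15 [pREP4] from a pQE16 vector. It was amine-coupled (~10,000 RU) in sodium acetate pH 4.5 to the second flow cell of a CM5 chip, with the first flow cell left empty for background subtraction. Running buffer was HBS-P (10 mM HEPES pH 7.4, 150 mM NaCl, 0.05% P20) with 2–10% DMSO. Seven concentrations (0.78–50 μM) were injected in triplicate over ezrin and control surfaces.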

Sequence of recombinant human ezrin (P15311 whole entry): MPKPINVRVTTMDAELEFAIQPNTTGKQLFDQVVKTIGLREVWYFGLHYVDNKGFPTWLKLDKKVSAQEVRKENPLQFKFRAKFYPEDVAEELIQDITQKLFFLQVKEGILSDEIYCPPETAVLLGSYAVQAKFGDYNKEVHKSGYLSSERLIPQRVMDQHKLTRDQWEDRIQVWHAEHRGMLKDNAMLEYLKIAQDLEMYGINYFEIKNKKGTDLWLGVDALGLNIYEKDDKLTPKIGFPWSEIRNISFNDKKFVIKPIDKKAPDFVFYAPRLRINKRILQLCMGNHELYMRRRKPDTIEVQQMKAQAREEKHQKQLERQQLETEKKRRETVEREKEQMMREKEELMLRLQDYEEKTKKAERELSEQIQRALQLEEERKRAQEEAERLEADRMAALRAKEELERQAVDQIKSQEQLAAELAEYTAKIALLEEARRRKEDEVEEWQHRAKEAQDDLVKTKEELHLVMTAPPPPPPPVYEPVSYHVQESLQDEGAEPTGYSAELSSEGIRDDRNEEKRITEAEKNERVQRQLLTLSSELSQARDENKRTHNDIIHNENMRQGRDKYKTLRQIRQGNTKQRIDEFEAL

Row | Structure (SMILES) | Kd (n=5) [µM] | Kd (n=3) [µM] | other results
1 | CCOC(=O)c1cn(CC)c2cc(N(C)CCc3ccc(OC)c(OC)c3)c(F)cc2c1=O [MMV665977] | 3.1 ± 1.6 |  | 
2 | COc1ccc(CCN2CCC(CN(C)Cc3cnn(-c4ccccc4)c3)CC2)cc1 [MMV666069] | 2.1 ± 1 |  | 
3 | CN(N=O)C1=C(NC2CCCCC2)C(=O)c2ccccc2C1=O [MMV667492] |  |  | Kd (n=2): 29.4 ± 4.4 µM
4 | CCn1c(SCC(=O)Nc2cc(C(F)(F)F)ccc2Cl)nc2ccccc2c1=O [MMV666103] |  |  | Kd (n=4): 2.6 ± 1 µM

Now from value to compound, other results behind:

Row | Kd (n=5) [µM] | Kd (n=3) [µM] | Structure (SMILES) | other results
5 |  | 6.1 ± 2.8 | CN1CCN(c2ccc(Nc3c4ccccc4nc4ccccc34)cc2)CC1 [MMV006172] | 
6 |  | 10.7 ± 0.4 | CC1CCN(Cc2ccc(NC(=O)c3cc4ccc5cccnc5c4[nH]3)cc2)CC1 [MMV020549] | 
